# Experimental data published in ChEMBL document CHEMBL4346667 (Eur J Med Chem, 2019).
# The source made the active and inactive calls. The rule behind the calls is not given here.
# Assays:
# HeLa = assay: Antiproliferative activity against human HeLa cells assessed as reduction in cell viability after 48 hrs by MTT assay; type: functional, cell-based
# In short: (§1)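 Cells grown at 37 °C, 5% CO2; HeLa, HepG2, H8, HL7702 in RPMI 1640 + 10% fetal calf serum, others in high-glucose DMEM + 10% fetal calf serum. Log-phase cells seeded at 4000-12000/well by doubling time. Attached cells were given 10-fold dilutions, 100 µM to 10 nM (DMSO 0.1% v/v), for 48 h. MTT (2 mg/mL) 4 h, formazan in DMSO, A492. IC50 from triplicate means.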
# MCF7 [1] = assay: Antiproliferative activity against human MCF7 cells assessed as reduction in cell viability after 48 hrs by MTT assay; type: functional, cell-based; conditions: MCF7, 48 h; in short: as §1
# HepG2 = assay: Antiproliferative activity against human HepG2 cells assessed as reduction in cell viability after 48 hrs by MTT assay; type: functional, cell-based; conditions: HepG2, 48 h; in short: as §1
# HMEC = assay: Antiproliferative activity against human HMEC cells assessed as reduction in cell viability after 48 hrs by MTT assay; type: functional, cell-based; in short: as §1
# L02 = assay: Antiproliferative activity against human HL7702 cells assessed as reduction in cell viability after 48 hrs by MTT assay; type: functional, cell-based; conditions: L02, 48 h; in short: as §1
# MRC5 = assay: Antiproliferative activity against human MRC5 cells assessed as reduction in cell viability after 48 hrs by MTT assay; type: functional, cell-based; conditions: MRC5, 48 h; in short: as §1
# [2] = Binding affinity to alpha/beta tubulin complex (unknown origin); parameters: species or system Homo sapiens
# In short: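 SPR assay: tubulin immobilized up to 800 mDeg (response units). Ligands were diluted two-fold from 80 µM to 2.5 µM in PBS with 0.5% (v/v) DMSO and injected at 60 µL/min for 300 s. Running buffer was PBS with 0.5% DMSO, at 25°C.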
# A549 = assay: Antiproliferative activity against human A549 cells assessed as reduction in cell viability after 48 hrs by MTT assay; type: functional, cell-based; conditions: A549, 48 h; in short: as §1
# [3] = Antiproliferative activity against human H8 cells assessed as reduction in cell viability after 48 hrs by MTT assay; type: functional, cell-based; in short: as §1
# Tubulin (Homo sapiens) [4] = biological target: T1, Tubulin (Homo sapiens) (UniProt P68371+Q9H4B7+P0DPH7+P68366+Q13509+Q71U36+P04350+Q3ZCM7+P07437+P68363+Q9BQE3+Q6PEY2+Q13885+Q9BVA1+Q9BUF5); assay: Ratio of Kd for PTOX to Kd for test compound for tubulin (unknown origin) by surface plasmon resonance analysis; type: protein-complex assay
# In short: (§2)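 SPR binding to immobilised tubulin (up to 800 mDeg) was measured at 25 °C. Compounds were diluted two-fold from 80 to 2.5 µM in PBS with 0.5% DMSO. They were injected at 60 µL/min for 300 s, with PBS containing 0.5% DMSO as running buffer. Kd values came from the titration data.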
# Tubulin = assay: Binding affinity to tubulin (unknown origin) assessed as dissociation constant by SPR analysis; type: protein-complex assay, Homo sapiens
# In short: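 Tubulin immobilised to about 800 mDeg. Injected at 60 µL/min for 300 s; PBS with 0.5% DMSO as running buffer. Measured at 25 °C, with dilution-corrected peak areas.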
# MCF7 [5] = assay: Cell cycle arrest in human MCF7 cells assessed as accumulation of cells at G2/M phase at >=250 nM after 24 hrs by propidium iodide double staining based flow cytometric analysis (reference value: 80%); type: functional
# In short: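 Log-phase cells seeded in 6-well plates and, once adhered, treated at 10-1000 nM; incubated in cycles of 6 h on/6 h off up to 48 h. Washed in cold PBS, fixed in 70% ethanol at -20 °C for at least 2 days. Stained with PI (50 µg/mL) 30 min on ice in the dark. 10,000 events on FL2-A vs FL2-W; G1/S/G2/M from DNA modelling. At least three repeats.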
# MCF7 [6] = assay: Induction of apoptosis in human MCF7 cells at 250 nM after 48 hrs by Annexin V-FITC/propidium iodide staining-based flow cytometric analysis relative to control (reference value: 11.6%); type: functional
# In short: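 MCF7 cells were seeded in 6-well plates and exposed after adhering to graded concentrations for 48 h, in cycles of 6 h on and 6 h off. They were then stained with annexin V (1 µg/mL) and PI (0.5 µg/mL) in Ca2+-enriched binding buffer for 15 min in the dark at room temperature. Flow cytometry recorded 10,000 events, FL1 versus FL2. Apoptosis was taken as early plus late stage, with at least 3 repeats.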
# Tubulin (Sus scrofa) [7] = biological target: T2, Tubulin (Sus scrofa) (UniProt P02554+P02550); assay: Inhibition of porcine tubulin assembly assessed as tubulin growth inhibition incubated for 30 min by fluorometric analysis; type: protein assay
# T2 sequence (P02550 whole entry, looked up): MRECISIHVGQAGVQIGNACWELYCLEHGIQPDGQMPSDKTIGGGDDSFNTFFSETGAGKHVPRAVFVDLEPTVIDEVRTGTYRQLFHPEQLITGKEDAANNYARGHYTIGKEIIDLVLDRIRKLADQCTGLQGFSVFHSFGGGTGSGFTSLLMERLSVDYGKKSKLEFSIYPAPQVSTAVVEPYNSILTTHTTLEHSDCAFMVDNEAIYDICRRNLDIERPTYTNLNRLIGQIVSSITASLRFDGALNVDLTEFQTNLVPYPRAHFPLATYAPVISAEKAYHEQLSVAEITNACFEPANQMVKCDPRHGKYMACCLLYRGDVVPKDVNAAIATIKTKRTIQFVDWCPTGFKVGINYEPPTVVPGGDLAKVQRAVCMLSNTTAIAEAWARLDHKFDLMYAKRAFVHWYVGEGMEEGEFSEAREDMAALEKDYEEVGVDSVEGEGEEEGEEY
# T2 sequence (P02554 whole entry, looked up): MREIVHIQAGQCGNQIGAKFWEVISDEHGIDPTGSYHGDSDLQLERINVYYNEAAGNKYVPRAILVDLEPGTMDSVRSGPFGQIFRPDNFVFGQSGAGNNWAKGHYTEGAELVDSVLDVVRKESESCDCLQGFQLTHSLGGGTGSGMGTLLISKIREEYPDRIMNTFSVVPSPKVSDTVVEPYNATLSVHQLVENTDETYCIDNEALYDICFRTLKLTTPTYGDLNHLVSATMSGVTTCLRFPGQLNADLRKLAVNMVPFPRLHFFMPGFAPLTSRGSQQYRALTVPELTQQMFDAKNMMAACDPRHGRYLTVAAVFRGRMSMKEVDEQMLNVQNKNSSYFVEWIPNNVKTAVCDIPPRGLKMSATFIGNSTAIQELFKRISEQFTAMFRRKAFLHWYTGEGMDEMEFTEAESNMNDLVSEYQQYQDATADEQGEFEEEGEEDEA
# In short: (§3)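 This was a centrifugation assay of tubulin assembly. Tubulin was held at 4 °C with 0.9 mM GTP and 6 mM MgCl2, and aggregates were removed at 90000 g for 10 min at 4 °C. Ligands at 0.05–2 µM (1% DMSO) were incubated for 30 min at 37 °C. Supernatants and pellets were diluted 1:5, and tubulin was read fluorometrically (ex 280, em 323) against standards. The 50% inhibitory concentration came from inhibition curves, as the mean of three experiments.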
# Tubulin (Sus scrofa) [8] = biological target: T2, Tubulin (Sus scrofa); assay: Inhibition of porcine tubulin assembly assessed as tubulin growth inhibition at 2 uM incubated for 30 min by fluorometric analysis; type: protein assay; in short: as §3
# Tubulin (Homo sapiens) [9] = biological target: T1, Tubulin (Homo sapiens); assay: Inhibition of tubulin polymerization in human HeLa cells assessed as cellular microtubule disorganization and H3 phosphorylation at 500 nM after 24 hrs by immunofluorescence based confocal microscopy; type: cell-based
# In short: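 HeLa cells on glass coverslips were treated for 24 h at 25, 250 or 500 nM. They were fixed in 4% paraformaldehyde for 1 h and permeabilised with 0.2% Triton X-100 for 20 min. Anti-α-tubulin (1:50 in 2% BSA) was applied for 1 h at RT, then Alexa Fluor 488 anti-rabbit IgG (1:500) for 1 h, then DAPI for 20 min. Cells were imaged by fluorescence and confocal microscopy.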
# Tubulin (Homo sapiens) [10] = biological target: T1, Tubulin (Homo sapiens); assay: Ratio of Kd for colchicine to Kd for test compound for tubulin (unknown origin) by surface plasmon resonance analysis; type: protein-complex assay; in short: as §2
# Tubulin (Homo sapiens) [11] = biological target: T1, Tubulin (Homo sapiens); assay: Inhibition of tubulin polymerization in human HeLa cells assessed as contracted and rounded cells with disordered abnormal spindles and chromosomal misalignment at 500 nM after 24 hrs by immunofluorescence based confocal microscopy; type: cell-based
# In short: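 HeLa cells on glass coverslips were treated for 24 h at 25, 250 or 500 nM. They were fixed in 4% paraformaldehyde for 1 h and permeabilised with 0.2% Triton X-100 for 20 min. Cells were imaged by fluorescence and confocal microscopy.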
SMILES,IC50 (HeLa) [µM],IC50 (MCF7 [1]) [µM],IC50 (HepG2) [µM],IC50 (HMEC) [µM],IC50 (L02) [µM],IC50 (MRC5) [µM],Ki [2] [µM],IC50 (A549) [µM],IC50 [3] [µM],Ratio (Tubulin (Homo sapiens) [4]),Kd (Tubulin) [µM],Activity (MCF7 [5]) [%],Activity (MCF7 [6]) [%],GI50 (Tubulin (Sus scrofa) [7]) [µM],inhibition (Tubulin (Sus scrofa) [8]) [%],inhibition (Tubulin (Homo sapiens) [9]),Ratio (Tubulin (Homo sapiens) [10]),inhibition (Tubulin (Homo sapiens) [11])
COc1cc([C@@H]2c3cc4c(cc3[C@@H](Nc3cccc5ncccc35)[C@H]3COC(=O)[C@H]23)OCO4)cc(OC)c1OC,> 100,> 100,> 100,79.8,89.8,70.8,0.06,> 100,94.2,,,,,,,,,
COc1cc2c(c(OC)c1OC)-c1ccc(OC)c(=O)cc1[C@@H](NC(C)=O)CC2 [COLCHICINE],10.2,14.3,5.8,8.1,9.2,6.2,0.11,9.7,6.1,,,,,,,,,
COc1cc([C@@H]2c3cc4c(cc3[C@@H](Nc3cccc5[nH]ccc35)[C@H]3COC(=O)[C@H]23)OCO4)cc(OC)c1OC,2.1,1.3,1.8,64.2,33.6,32.4,0.1,2.4,29.2,,,,,,,,,
COc1cc([C@@H]2c3cc4c(cc3[C@@H](Nc3ccc5[nH]ncc5c3)[C@H]3COC(=O)[C@H]23)OCO4)cc(OC)c1OC,0.2,0.2,0.3,81.8,50.6,60.8,0.06,0.2,98.4,2.7,9.1,45,60,< 0.1,79,Active,2.2,
COc1cc([C@@H]2c3cc4c(cc3[C@@H](Nc3ccc5cn[nH]c5c3)[C@H]3COC(=O)[C@H]23)OCO4)cc(OC)c1OC,0.8,0.8,1.9,52.5,38.4,53.6,0.03,1,65.5,,,,,,,,,
COC(=O)Nc1nc2cc(C(=O)c3cccs3)ccc2[nH]1 [NOCODAZOLE],0.3,0.2,0.4,11.5,13.5,15.3,,0.2,18,,,,,,,,,Active
COc1cc([C@@H]2c3cc4c(cc3[C@@H](Nc3ccc5cccnc5c3)[C@H]3COC(=O)[C@H]23)OCO4)cc(OC)c1OC,3.1,1.4,4.1,73.5,16.3,25.6,0.12,2.3,9.4,,,,,,,,,
COc1cc([C@@H]2c3cc4c(cc3[C@@H](Nc3cccc5cccnc35)[C@H]3COC(=O)[C@H]23)OCO4)cc(OC)c1OC,2.7,1,4.6,39.2,37,49.1,0.19,1.2,89.6,,,,,,,,,
COc1cc([C@@H]2c3cc4c(cc3[C@H](O)[C@H]3COC(=O)[C@H]23)OCO4)cc(OC)c1OC [PODOFILOX],6.9,2.4,2.4,5.6,5,10.6,0.27,2.6,8.4,,,,,,,,,Active
COc1cc([C@@H]2c3cc4c(cc3[C@@H](Nc3cccc5cc[nH]c35)[C@H]3COC(=O)[C@H]23)OCO4)cc(OC)c1OC,3.8,4.8,2.5,45.5,30.5,38.5,0.05,2.2,19.4,,,,,,,,,
COc1cc([C@@H]2c3cc4c(cc3[C@@H](Nc3ccc5ncccc5c3)[C@H]3COC(=O)[C@H]23)OCO4)cc(OC)c1OC,0.7,0.6,0.8,89.2,64.3,22.5,0.11,0.3,80.2,,,,,,,,,
COc1cc([C@@H]2c3cc4c(cc3[C@@H](Nc3ccc5[nH]ccc5c3)[C@H]3COC(=O)[C@H]23)OCO4)cc(OC)c1OC,0.9,0.4,0.9,55.2,43.3,51.3,0.1,0.5,29.2,,,,,,,,,
COc1cc([C@@H]2c3cc4c(cc3[C@@H](Nc3cccc5[nH]ncc35)[C@H]3COC(=O)[C@H]23)OCO4)cc(OC)c1OC,1.8,3,1.2,60.5,41.4,45.6,0.02,2.6,25.6,,,,,,,,,
COc1cc([C@@H]2c3cc4c(cc3[C@@H](Nc3cccc5cn[nH]c35)[C@H]3COC(=O)[C@H]23)OCO4)cc(OC)c1OC,2.5,2.7,6.3,43.3,29.4,35.5,0.12,5.4,19.5,,,,,,,,,
